Published values from different studies.
Each line is one published result; the experiments were not run side by side.
JAK3 JH1: Tyrosine-protein kinase JAK3, JH1 (JAK3, Homo sapiens, UniProt P52333)
JAK3: Tyrosine-protein kinase JAK3 (JAK3, Homo sapiens, UniProt P52333)

The remaining binding of `Nc1ncc(-c2nc(N3CCOCC3)nc(N3CCOCC3)n2)c(C(F)F)n1` is reported as 46% (JAK3 JH1; binding; competition with immobilised ligand; 10 µM).
The remaining signal of `O=c1[nH]c2ccccc2n1C1CCN(Cc2ccc(-c3[nH]c4cc5ncnc5cc4nc3-c3ccccc3)cc2)CC1` is reported as 100% (JAK3; cell-free assay; 0.5 µM).
The inhibition of `Cn1cc(-c2cc(F)cc(N3CCn4c(cc5c4CCCC5)C3=O)c2CO)cc(Nc2ccc(N3CCN(C4COC4)CC3)cn2)c1=O` is reported as 2% (JAK3; enzyme activity; inhibitor; 0.1 µM).
The remaining activity of `CC(C)(C)c1cc(C=C(C#N)C#N)cc(Br)c1O` is reported as 110% (JAK3; enzyme activity; inhibitor; 0.5 µM).
The remaining binding of `Cn1cncc1[C@@](O)(COc1ccc(C#N)cc1-c1ccc(OC(F)(F)F)cc1)c1ccc(C#N)cc1` is reported as 100% (JAK3 JH1; cell-free assay; competition with immobilised ligand; 1 µM).
For `C#Cc1n[nH]c2c(-c3cn(C(C)c4ccccn4)c(=O)[nH]c3=O)cc(F)cc12` (stereo not shown), the inhibition was -4.9% (JAK3; enzyme activity; inhibitor; 1 µM).
`Cn1cc(-c2cccc(N3CCc4c(sc5c4CC(C)(C)C5)C3=O)c2CO)cc(Nc2ccncn2)c1=O` gave an inhibition of -4% (JAK3; enzyme activity; inhibitor; 1 µM).
With `C#Cc1n[nH]c2c(-c3cn([C@@H](C)c4ccccc4)c(=O)[nH]c3=O)cc(F)cc12` the inhibition was -12.1% (JAK3; enzyme activity; inhibitor; 0.1 µM).
With `Cc1nn(C)cc1-c1nc2c(N3CCN(Cc4ccc(Cl)cc4)CC3)c(Cl)cnc2[nH]1` the remaining binding was 0.85% (JAK3 JH1; binding; competition with immobilised ligand; 1 µM).
`COc1ncccc1-c1cnn2ccc(N3CCN(C(=O)OC(C)C)CC3)nc12` has a remaining binding of 71% (JAK3; binding; competition with immobilised ligand; 1 µM).
